Tn6 DDE FP = disrupts Tn6 cyclic peptide binding to fibrin D-Dimer-E complex; inhibition, % at 8.3 µM; 370,000 compounds, 0.21% hits; Fibrin DD(E) TRITC-Tn6 fluorescence polarization displacement; AID 720509; P02675;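 active = inhibition above a per-campaign cutoff: mean of compounds within control limits plus 3 SD, cut at about 15% in these data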;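 note: 0% = median of all compound wells on the plate and 100% = blocking peptide control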
Target sequence (P02675 whole entry, looked up): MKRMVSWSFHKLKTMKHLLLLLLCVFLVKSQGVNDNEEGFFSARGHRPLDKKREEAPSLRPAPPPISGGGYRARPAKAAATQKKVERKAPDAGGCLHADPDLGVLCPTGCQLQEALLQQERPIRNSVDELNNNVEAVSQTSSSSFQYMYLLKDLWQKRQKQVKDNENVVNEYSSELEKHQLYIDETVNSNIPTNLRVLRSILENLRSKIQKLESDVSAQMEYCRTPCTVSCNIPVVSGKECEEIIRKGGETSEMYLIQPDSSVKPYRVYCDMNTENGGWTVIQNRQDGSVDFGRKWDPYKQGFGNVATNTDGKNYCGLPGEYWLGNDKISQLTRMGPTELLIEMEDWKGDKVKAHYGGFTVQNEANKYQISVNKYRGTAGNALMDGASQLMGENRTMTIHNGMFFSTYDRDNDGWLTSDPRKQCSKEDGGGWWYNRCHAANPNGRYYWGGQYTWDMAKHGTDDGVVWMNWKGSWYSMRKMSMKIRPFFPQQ
Cardiac RTF inh = cardiac RTF calcium desensitization. P19429+P45379. IANBD-labeled cardiac RTF, Ca2+ fluorescence. inhibition, % at 7.15 µM. 340,000 compounds, 0.12% hits. AID 493244;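 active = inhibition above the mean inhibition of all tested compounds plus 3 SD, cut at about 17% in these data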;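 note: assay run at fixed EC70 calcium of 1.6 mM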
CRFR2-BP ag = agonists of human CRF-binding protein/CRF-R2 receptor complex; 350,000 compounds, 0.46% hits; activation, % at 13.2 µM; HEK293 CRF-R2/CRF-BP, calcium dye fluorescence (FLIPR); percent of saturating CRF peptide response;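 active = activation of at least 50%, plus an integration ratio under a set limit after plate pattern correction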;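 note: plate controls were neutral control wells without compound for no effect and CRF at EC100 for full effect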
RTF Ca sens act = increases calcium sensitivity of human cardiac regulated thin filaments; 340,000 compounds, 0.24% hits; P19429+P45379; AID 493008; IANBD-labeled TnC RTF fluorescence at EC20 calcium; 0% EC20 calcium, 100% full calcium; activation, % at 7.2 µM;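 active = activation above the mean over all tested compounds plus 3 SD, cut at about 30% in these data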;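 note: rise in fluorescence read as greater calcium sensitivity of cardiac thin filaments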
CRFR2-BP antag = CRF-BP/CRF-R2 complex antagonism | HEK293 CRF-R2/CRF-BP, CRF-induced calcium fluorescence | 350,000 compounds, 0.59% hits | inhibition, % at 11.8 µM;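 active = inhibition of the ligand-induced calcium signal above about 50% at the single tested concentration, limit read from the data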
Tn7 DDE FP = DD(E)-Tn7 binding inhibition, primary FP screen; inhibition, % at 8.3 µM; AID 720508; FP displacement of FITC-Tn7 peptide from fibrin DD(E); 0% = median of compound wells per plate; 370,000 compounds, 0.13% hits;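 active = inhibition above the mean of compounds falling within the control limits plus 3 SD of them, cut at about 14% in these data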;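 note: 0% = plate median of compound wells and 100% = 10 µM Aha-Tn7 peptide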
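Assay system: human fibrin DD(E) protein / Input: 2 µM fibrin DD(E) / Benchmarks: high control of 10 µM Aha-Tn7 peptide / Measured by: fluorescence polarization of the labelled Tn7 tracer / Medium: Tris buffer with calcium and detergent, pH 7.8 / Timing: 10 min compound pre-incubation, 3 h probe incubation at room temperature / Repeats: one replicate per compound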
Starred values were filed as active, the others as inactive; i = inactive; / = not tested or not shown. Rows were chosen to be rich in hits. Some 1.4% of all compounds tested hit in one or more screens of this group.

SMILES	Tn6 DDE FP	Cardiac RTF inh	CRFR2-BP ag	RTF Ca sens act	CRFR2-BP antag	Tn7 DDE FP
Cc1cc(C)n2c(SCC(C)C)nnc2n1	4.6	2.4	-1.5	-1.5	-5.3	10.7
C[C@H](CO)N1C[C@H](C)[C@@H](CN(C)C(=O)c2ccccc2)OCc2cn(nn2)CCCC1=O	-4.0	/	1.4	/	-1.0	2.3
Cc1cccc(C)c1NC(=O)C(c1ccncc1)n1c(=O)c(-c2cc3ccccc3[nH]2)nc2ccccc21 (stereo not given)	-5.1	/	/	/	/	-0.2
O=C(CCCc1ccccc1)N1CCN(c2ccc([N+](=O)[O-])cc2)CC1	6.5	1.8	-3.3	-3.9	68.5*	-0.3
CC(=O)CC(=O)Nc1ccc2ccccc2c1	-10.5	3.3	0.2	-1.4	-6.1	-10.5
Cc1nc2ccc(S(=O)(=O)NCC(=O)N(C)Cc3ccccc3F)cc2s1	-0.3	/	/	/	/	6.0
Cc1ccc(Cn2cc(COC(=O)NCCc3c[nH]c4ccccc34)nn2)cc1	-0.7	/	/	/	/	-2.4
CCOC(=O)C(CCCCCCC(NC(C)=O)(C(=O)OCC)C(=O)OCC)(NC(C)=O)C(=O)OCC	-10.7	0.5	0.3	82.9*	-5.9	-2.2
CCc1ccccc1NC(=O)NC(C)c1ccc2c(c1)OCO2 (stereo not given)	-0.6	0.0	-3.0	5.0	60.8*	1.4
CCN(CC)c1ccc(/C=C/C(=O)c2ccc(Br)cc2)cc1	-4.6	i	325.5*	475.9*	-342.9	-7.0
CCOc1ccccc1N(CC(=O)Nc1ccc(OC)c(OC)c1)S(=O)(=O)c1ccccc1	-8.4	4.6	-2.8	52.3*	0.4	-0.5
Cc1ccc(NC(=O)CSc2nc3ccccc3c(=O)n2CCCC(=O)NCCCN2CCOCC2)cc1	-6.1	-2.1	3.4	1.2	71.6*	5.8
Cc1ccccc1NS(=O)(=O)c1ccc(C(=O)N(C)CC(=O)Nc2ccccc2Br)cc1	-7.8	1.2	-1.1	8.9	87.8*	-1.9
CCOC(=O)c1ccc(Cl)c(NC(=O)c2ccc(-c3ccccc3)cc2)c1	-0.3	6.0	-0.7	5.3	8.8	-4.2
O=C(O)c1ccc(-n2cccc2/C=C2/NC(=O)N(c3cccc(Cl)c3)C2=O)cc1	-2.5	-1.5	-2.3	-5.2	-6.7	-8.8
CCC(=O)Nc1ccc(NC(=O)c2oc3ccccc3c2C)cc1	-1.2	0.7	-0.7	-8.8	98.2*	0.2
Cc1nc2ccc(S(=O)(=O)NCC(=O)NCc3ccc(F)cc3)cc2s1	-0.9	/	/	/	/	11.0
NC(=O)c1cccc(-c2ccnc3c2CC(C(=O)NCc2cccc(Cl)c2)O3)c1 (stereo not given)	-6.9	/	/	/	/	-0.4
COc1ccccc1NS(=O)(=O)c1cc(C(=O)NCc2ccncc2)ccc1C	0.6	-6.3	-2.7	-1.4	4.5	-6.5
COCCn1c(C)cc(C(=O)CSc2ccc(NC(C)=O)cc2)c1C	1.8	3.8	62.4*	-0.7	-128.9	-1.7
Clc1cccc(OCCN2CCNCC2)c1	3.8	-4.5	-0.7	5.8	0.6	1.2
CCN1C(=O)c2cccc3c(S(=O)(=O)Nc4ccccc4OC)ccc1c23	4.1	-18.5	128.7*	-1.7	-133.9	-0.2
CCCC(=O)NC(=S)Nc1ccc(S(=O)(=O)Nc2ccc(OCC)cc2)cc1	9.9	-4.0	54.7*	-16.4	-108.9	-8.7
CC(C)(C)OC(=O)[C@H](Cc1ccccc1)NC(=O)c1[nH]cnc1C(=O)Nc1ccccc1F	1.5	/	7.4	/	-9.8	8.6
CC#CCCCC(=O)Nc1ccccc1C(=O)O	-6.6	-6.6	-0.2	3.7	63.2*	-15.2
SMILES	Tn6 DDE FP	Cardiac RTF inh	CRFR2-BP ag	RTF Ca sens act	CRFR2-BP antag	Tn7 DDE FP
COC(=O)[C@]12C[C@H](CC(=O)N3CCN(C(=O)C4CC4)CC3)C(=O)N(Cc3cccc4ccccc34)C1=C[C@H](C1CCCC1)O[C@@H]2C	0.7	/	/	/	/	3.4
CCOC(=O)c1sc(NC(=O)CSc2n[nH]c(-c3ccncc3)n2)c(C#N)c1C	7.0	-8.1	-5.2	0.1	69.8*	1.7
O=C(/C=C/c1ccco1)OCc1nnc(-c2ccc(Cl)cc2)o1	2.2	1.5	0.5	-2.7	86.7*	-1.9
CC(C)CC(=O)N1CCC(C(=O)NCC2COc3ccccc3O2)CC1 (stereo not given)	6.9	/	/	/	/	1.5
O=C(CSc1ccccc1)NN1C(=O)c2ccccc2C1=O	1.0	-6.0	-2.2	-5.0	122.5*	2.9
CC(=O)N1CCc2ccc(S(=O)(=O)N3CC(C)OC(C)C3)cc21 (stereo not given)	4.3	4.9	0.6	-0.4	1.6	11.9
COc1ccc(-c2csc(NC(=O)c3ccccc3NS(=O)(=O)c3ccc(F)c(F)c3)n2)cc1	-5.2	-7.5	43.4	-0.8	84.3*	6.7
COc1cc2[nH]c(=O)n(CCCCCC(=O)NC3CCCC3)c(=O)c2cc1OC	-0.3	5.5	1.6	4.8	66.9*	-2.6
CCN(CC)CCCNC(=O)c1oc(=O)c2ccccc2c1-c1ccc(C)cc1	-6.1	/	/	/	/	3.5
CCCc1ccc(C(=O)NC(=O)c2ccccc2O)cc1	-6.4	-5.7	50.7*	7.2	26.7	2.3
O=C(C(=O)N1CCC(CNS(=O)(=O)c2cc(C(F)(F)F)cc(C(F)(F)F)c2)CC1)c1cc2ccccc2o1	-1.6	/	/	/	/	8.2
COCCNc1nc(NCc2ccc(C(C)C)cc2)c2sccc2n1	2.5	/	/	/	/	5.5
O=C(O)c1cccc2c1C(=O)c1ccc(N3CCCC3)cc1S2(=O)=O	3.1	-41.9	17.0	35.8*	-3.6	-10.7
Cc1ccc(CN(C)C(=O)CCc2c[nH]c3ccccc23)o1	2.0	-0.3	-2.1	-2.2	56.6*	-3.3
Cc1nc(N)sc1-c1csc(N(C)c2ccc(O)cc2)n1	-7.0	3.0	-1.5	-4.1	51.3*	3.9
COc1ccc(/C=C2\SC(c3ccc(C)cc3)=NC2=O)cc1OC	-1.3	-27.6	132.2*	20.1	-136.6	-2.5
CCOc1ccc(NC(=S)N2CCC(C(O)(c3ccccc3)c3ccccc3)CC2)cc1	-3.8	-5.4	-3.9	0.3	55.6*	0.9
CC(=O)Nc1ccccc1OCC(=O)c1cc(C)n(Cc2cccs2)c1C	0.4	-6.7	160.7*	14.0	-89.2	2.6
CNC(=S)N/N=C/C1=CCC2CC1C2(C)C (stereo not given)	3.7	4.1	-2.9	1.4	-8.9	-0.5
Cc1cc(C)cc(NC(=O)N2CCC(c3nc4ccc(Cl)cc4[nH]3)CC2)c1	4.3	/	/	/	/	-4.1

Source: PubChem
